These results are taken from ChEMBL document CHEMBL3875205, “Macrocyclic MEK1/2 inhibitor with efficacy in a mouse model of cardiomyopathy caused by lamin A/C gene mutation” (Bioorg Med Chem, 2017).

This assay concerns the target Dual specificity mitogen-activated protein kinase kinase; MEK1/2 (Homo sapiens, UniProt P36507+Q02750). In words: Inhibition of MEK1/2 in human HT-29 cells assessed as reduction in cell proliferation after 72 hrs by CellTiter-Glo assay. In kind it is cell-based. Summed up: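 HT-29 cells were plated at 2,000/well in DMEM or RPMI with 10% FBS and left overnight at 37°C, 5% CO2. Medium was replaced with compound at 3-fold dilutions from 3.3 µM to 4.5 nM. After 72 h, viability was read by CellTiter-Glo luminescence and IC50 calculated.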
On the technique in general: In ATP-based viability assays light output follows the ATP content of the culture.

Broadly, the IC50 is the concentration that gives 50% inhibition. `O=S1(=O)Nc2c(cc(F)c(F)c2Nc2ccc(I)cc2F)OCC(O)C(O)CC12CC2` (single isomer, unassigned; form 2): the IC50 was 400 nM.
